pIC50: −log10 of the molar value. Values after ≈ are worked out from the molar mass of the structure shown.
Assays:
Toxoplasma gondii [1] = assay: Antiparasitic activity against Toxoplasma gondii infected african green monkey Vero cells at 2 mM assessed as infected cells; assay type: functional
In short: (§1)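 Vero cells were infected with RH-strain tachyzoites (5:1 parasite:cell) for 1 h, washed with PBS, and grown 24 h at 37 °C in medium 199 with 5% FCS. Compound was then added for 24 h. Cells were fixed with Bouin's, stained with Giemsa, and at least 400 cells were counted by light microscopy for the percentage infected. Hydroxyurea and sulfadiazine served as references.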

Toxoplasma gondii [2] = assay: Antiparasitic activity against Toxoplasma gondii infected african green monkey Vero cells at 0.1 mM assessed as infected cells; assay type: functional; in short: as §1
Toxoplasma gondii [3] = assay: Antiparasitic activity against Toxoplasma gondii infected african green monkey Vero cells at 5 mM assessed as infected cells; assay type: functional; in short: as §1
Toxoplasma gondii [4] = assay: Antiparasitic activity against Toxoplasma gondii infected african green monkey Vero cells at 8 mM assessed as infected cells; assay type: functional; in short: as §1
Toxoplasma gondii [5] = assay: Antiparasitic activity against Toxoplasma gondii infected african green monkey Vero cells at 20 mM assessed as infected cells; assay type: functional; in short: as §1
Vero = assay: Inhibition of uninfected african green monkey Vero cells; assay type: cell-based; conditions: Chlorocebus sabaeus
Toxoplasma gondii [6] = assay: Inhibition of Toxoplasma gondii infected in african green monkey Vero cells; assay type: functional, organism-based
In short: (§2)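 Infected Vero cultures were exposed to compound at 0.01–30 mM for 24 h, in triplicate per assay. IC50 for infected cells and intracellular parasites was derived by non-linear regression, using trypan blue exclusion.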

Toxoplasma gondii [7] = assay: Inhibition of intracellular parasite Toxoplasma gondii; assay type: functional, organism-based; in short: as §2
Staphylococcus aureus [8] = assay: Antimicrobial activity against Staphylococcus aureus at 300 ug/disc; assay type: functional; conditions: read-out: IZ
In short: (§3)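 Disc diffusion on agar plates inoculated with a standardized microbial suspension, with paper discs carrying known compound amounts. DMSO-only discs served as negative controls, and chloramphenicol, rifampicin (bacteria) or nistatin (fungi) as references. The read-out is the mean inhibition zone diameter in mm. Each run was done three times and repeated if results differed.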

Bacillus subtilis [9] = assay: Antimicrobial activity against Bacillus subtilis at 300 ug/disc; assay type: functional; conditions: read-out: IZ; in short: as §3
Micrococcus luteus [10] = assay: Antimicrobial activity against Micrococcus luteus at 300 ug/disc; assay type: functional; conditions: read-out: IZ; in short: as §3
Escherichia coli [11] = assay: Antimicrobial activity against Escherichia coli at 300 ug/disc; assay type: functional; conditions: read-out: IZ; in short: as §3
Klebsiella pneumoniae [12] = assay: Antimicrobial activity against Klebsiella pneumoniae at 300 ug/disc; assay type: functional; conditions: read-out: IZ; in short: as §3
Enterococcus faecalis [13] = assay: Antimicrobial activity against Streptococcus faecalis at 300 ug/disc; assay type: functional; conditions: read-out: IZ; in short: as §3
Mycolicibacterium phlei = assay: Antimicrobial activity against Mycobacterium phlei at 300 ug/disc; assay type: functional; conditions: read-out: IZ; in short: as §3
[14] = test system: Mycolicibacterium smegmatis; assay: Antimicrobial activity against Mycobacterium smegmatis at 300 ug/disc; assay type: functional; conditions: read-out: IZ; in short: as §3
[15] = test system: Mycobacterium tuberculosis; assay: Antimicrobial activity against Mycobacterium tuberculosis at 300 ug/disc; assay type: functional; conditions: read-out: IZ
In short: (§4)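 Agar disc diffusion: paper discs loaded with compound placed on agar plates seeded with a standardised microbial suspension. DMSO-only discs served as negative control. Chloramphenicol and rifampicin (bacteria) or nistatin (fungi) gave reference zones. Read-out was mean zone of inhibition diameter (mm). Each experiment was run three times and repeated if results differed.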

Saccharomyces cerevisiae = assay: Antimicrobial activity against Saccharomyces cerevisiae at 300 ug/disc; assay type: functional; conditions: read-out: IZ; in short: as §3
Candida [16] = assay: Antimicrobial activity against Candida sp. IMUR1224 at 300 ug/disc; assay type: functional; conditions: read-out: IZ; in short: as §3
Candida albicans = assay: Antimicrobial activity against Candida albicans at 300 ug/disc; assay type: functional; conditions: read-out: IZ; in short: as §3
Candida [17] = assay: Antimicrobial activity against Candida sp. IMUR4249 at 300 ug/disc; assay type: functional; conditions: read-out: IZ; in short: as §3
[18] = test system: Mycobacterium tuberculosis; assay: Antimicrobial activity against Mycobacterium tuberculosis; assay type: functional
Candida [19] = assay: Antimicrobial activity against Candida sp. IMUR720 at 300 ug/disc; assay type: functional; conditions: read-out: IZ; in short: as §3
Candida [20] = assay: Antimicrobial activity against Candida sp. IMUR4249; assay type: functional
In short: (§5)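 Tube dilution MIC, run on compounds with a disc-diffusion zone of at least 18 mm. The DMSO stock (1 mg/mL) was serially diluted to 10–220 µg/mL final in medium, and strains were inoculated at 10^8/mL. Media were tryptic soy or nutrient agar for bacteria and Sabouraud liquid for fungi, incubated 24–48 h at 37 °C (bacteria) or 30 °C (fungi). MIC is the lowest concentration giving clear tubes.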

Staphylococcus aureus [21] = assay: Antimicrobial activity against Staphylococcus aureus at 100 ug/disc; assay type: functional; conditions: read-out: IZ; in short: as §4
Bacillus subtilis [22] = assay: Antimicrobial activity against Bacillus subtilis at 100 ug/disc; assay type: functional; conditions: read-out: IZ; in short: as §3
Micrococcus luteus [23] = assay: Antimicrobial activity against Micrococcus luteus at 100 ug/disc; assay type: functional; conditions: read-out: IZ; in short: as §3
Escherichia coli [24] = assay: Antimicrobial activity against Escherichia coli at 100 ug/disc; assay type: functional; conditions: read-out: IZ; in short: as §3
Klebsiella pneumoniae [25] = assay: Antimicrobial activity against Klebsiella pneumoniae at 100 ug/disc; assay type: functional; conditions: read-out: IZ; in short: as §3
Enterococcus faecalis [26] = assay: Antimicrobial activity against Streptococcus faecalis; assay type: functional; in short: as §5
Staphylococcus aureus [27] = assay: Antimicrobial activity against Staphylococcus aureus; assay type: functional; in short: as §5

O=C(O)CC1S/C(=N\N=C\c2ccc(Cl)cc2Cl)N(c2ccccc2)C1=O (stereo not drawn)
Activity (Toxoplasma gondii [1]): 18.08% | Activity (Toxoplasma gondii [2]): 63.23% | Activity (Toxoplasma gondii [3]): 19.05% | Activity (Toxoplasma gondii [4]): 0% | Activity (Toxoplasma gondii [5]): 0% | pIC50 (Vero): 2.70 | pIC50 (Toxoplasma gondii [6]): 2.82 | pIC50 (Toxoplasma gondii [7]): 3.00 | zone of inhibition at 300 µg/disc (Staphylococcus aureus [8]): 10 mm | zone of inhibition at 300 µg/disc (Bacillus subtilis [9]): 17 mm | zone of inhibition at 300 µg/disc (Micrococcus luteus [10]): 20 mm | zone of inhibition at 300 µg/disc (Escherichia coli [11]): < 7 mm | zone of inhibition at 300 µg/disc (Klebsiella pneumoniae [12]): < 7 mm | zone of inhibition at 300 µg/disc (Enterococcus faecalis [13]): 15 mm | zone of inhibition at 300 µg/disc (Mycolicibacterium phlei): 12 mm | zone of inhibition at 300 µg/disc [14]: 16 mm | zone of inhibition at 300 µg/disc [15]: 22 mm | zone of inhibition at 300 µg/disc (Saccharomyces cerevisiae): < 7 mm | zone of inhibition at 300 µg/disc (Candida [16]): < 7 mm | zone of inhibition at 300 µg/disc (Candida albicans): 7 mm | zone of inhibition at 300 µg/disc (Candida [17]): 14 mm | MBC [18]: 60 µg/mL (≈ 142 µM) | MIC [18]: 70 µg/mL (≈ 166 µM) | zone of inhibition at 300 µg/disc (Candida [19]): < 7 mm

O=C(O)CC1S/C(=N\N=C\c2ccc(Cl)c(Cl)c2)N(c2ccccc2)C1=O (stereo not drawn)
Activity (Toxoplasma gondii [1]): 0% | Activity (Toxoplasma gondii [2]): 101% | Activity (Toxoplasma gondii [3]): 0% | Activity (Toxoplasma gondii [4]): 0% | Activity (Toxoplasma gondii [5]): 0% | pIC50 (Vero): 2.40 | pIC50 (Toxoplasma gondii [6]): 2.82 | pIC50 (Toxoplasma gondii [7]): 3.00 | zone of inhibition at 300 µg/disc (Staphylococcus aureus [8]): 11 mm | zone of inhibition at 300 µg/disc (Bacillus subtilis [9]): 16 mm | zone of inhibition at 300 µg/disc (Micrococcus luteus [10]): 19 mm | zone of inhibition at 300 µg/disc (Escherichia coli [11]): < 7 mm | zone of inhibition at 300 µg/disc (Klebsiella pneumoniae [12]): < 7 mm | zone of inhibition at 300 µg/disc (Enterococcus faecalis [13]): 11 mm | zone of inhibition at 300 µg/disc (Mycolicibacterium phlei): 12 mm | zone of inhibition at 300 µg/disc [14]: 13 mm | zone of inhibition at 300 µg/disc [15]: 18 mm | zone of inhibition at 300 µg/disc (Saccharomyces cerevisiae): < 7 mm | zone of inhibition at 300 µg/disc (Candida [16]): < 7 mm | zone of inhibition at 300 µg/disc (Candida albicans): 7 mm | zone of inhibition at 300 µg/disc (Candida [17]): 21 mm | MBC [18]: 90 µg/mL (≈ 213 µM) | MIC [18]: 100 µg/mL (≈ 237 µM) | MFC (Candida [20]): 100 µg/mL (≈ 237 µM) | MIC (Candida [20]): 120 µg/mL (≈ 284 µM) | zone of inhibition at 300 µg/disc (Candida [19]): < 7 mm

O=C(N[C@H](CO)[C@H](O)c1ccc([N+](=O)[O-])cc1)C(Cl)Cl [CHLORAMPHENICOL]
zone of inhibition at 100 µg/disc (Staphylococcus aureus [21]): 25 mm | zone of inhibition at 100 µg/disc (Bacillus subtilis [22]): 27 mm | zone of inhibition at 100 µg/disc (Micrococcus luteus [23]): 50 mm | zone of inhibition at 100 µg/disc (Escherichia coli [24]): 27 mm | zone of inhibition at 100 µg/disc (Klebsiella pneumoniae [25]): 25 mm | MBC (Enterococcus faecalis [26]): 60 µg/mL (≈ 186 µM) | MIC (Enterococcus faecalis [26]): 70 µg/mL (≈ 217 µM) | MBC (Staphylococcus aureus [27]): 20 µg/mL (≈ 61.9 µM) | MIC (Staphylococcus aureus [27]): 25 µg/mL (≈ 77.4 µM)

O=C(O)CC1S/C(=N\N=C\c2ccccc2F)N(c2ccccc2)C1=O (stereo not drawn)
Activity (Toxoplasma gondii [1]): 16.14% | Activity (Toxoplasma gondii [2]): 70.79% | Activity (Toxoplasma gondii [3]): 0% | Activity (Toxoplasma gondii [4]): 0% | Activity (Toxoplasma gondii [5]): 0% | pIC50 (Vero): 2.70 | pIC50 (Toxoplasma gondii [6]): 2.70 | pIC50 (Toxoplasma gondii [7]): 3.00 | zone of inhibition at 300 µg/disc (Staphylococcus aureus [8]): < 7 mm | zone of inhibition at 300 µg/disc (Bacillus subtilis [9]): 15 mm | zone of inhibition at 300 µg/disc (Micrococcus luteus [10]): 25 mm | zone of inhibition at 300 µg/disc (Escherichia coli [11]): < 7 mm | zone of inhibition at 300 µg/disc (Klebsiella pneumoniae [12]): < 7 mm | zone of inhibition at 300 µg/disc (Enterococcus faecalis [13]): 16 mm | zone of inhibition at 300 µg/disc (Mycolicibacterium phlei): 7 mm | zone of inhibition at 300 µg/disc [14]: 13 mm | zone of inhibition at 300 µg/disc [15]: 14 mm | zone of inhibition at 300 µg/disc (Saccharomyces cerevisiae): < 7 mm | zone of inhibition at 300 µg/disc (Candida [16]): < 7 mm | zone of inhibition at 300 µg/disc (Candida albicans): 7 mm | zone of inhibition at 300 µg/disc (Candida [17]): 20 mm | MFC (Candida [20]): 70 µg/mL (≈ 188 µM) | MIC (Candida [20]): 80 µg/mL (≈ 215 µM) | zone of inhibition at 300 µg/disc (Candida [19]): < 7 mm

Reference: ChEMBL document CHEMBL1140759, “Synthesis, anti-Toxoplasma gondii and antimicrobial activities of benzaldehyde 4-phenyl-3-thiosemicarbazones and 2-[(phenylmethylene)hydrazono]-4-oxo-3-phenyl-5-thiazolidineacetic acids” (Bioorg Med Chem, 2008)
